Source: ChEMBL document CHEMBL1123026, “Preparation and antiarthritic and analgesic activity of 4,5-diaryl-2-(substituted thio)-1H-imidazoles and their sulfoxides and sulfones” (1985)

Key:
Assay type in all cases: functional
Mus musculus [1] = assay: Effective dose determined by mouse phenyl-p-benzoquinone writhing (PQW) assay after peroral administration; details: po
Outline: (§1)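 Fasted (17-21 h) female white mice, 5-20 per double-blind test, dosed orally with compound suspended in 1% methylcellulose. 0.20 mL aqueous 0.01% phenyl-p-benzoquinone given i.p. 6 min before a 10-min observation for stretching/writhing. ED50 (dose protecting 50% of mice) calculated by the moving-average method.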

Rattus norvegicus [2] = assay: Effective dose determined against rat adjuvant arthritis after peroral administration; details: po
Outline: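 Male Lewis rats (130-150 g) given 0.1 mL Mycobacterium butyricum adjuvant (5 mg/mL in mineral oil) s.c. into the right hind paw; arthritis developed for 2 weeks. Groups of 10 matched for severity were dosed orally by gavage in PVA-acacia vehicle (10 mL/kg) for 7 days. Uninjected left paw volume was measured the day after the last dose. Percent decrease was calculated vs arthritic and nonarthritic controls. ED50 was read from a visually fitted semilog dose-response line.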

Rattus norvegicus [3] = assay: Decrease in paw volume by the effect of compound at a dose of 100 mg/kg
Outline: (§2)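 Male Lewis rats (130-150 g) got 0.1 mL adjuvant (heat-killed Mycobacterium butyricum, 5 mg/mL in mineral oil) subplantar in the right hind paw and were left 2 weeks. Groups of 10 matched for severity were dosed orally by gavage (PVA-acacia vehicle, 10 mL/kg) for 7 days. Uninjected left hind paw volume was read the next day. % decrease = (arthritic control − treated)/(arthritic − nonarthritic control) × 100; Student's t-test.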

Rattus norvegicus [4] = assay: Decrease in paw volume was evaluated at dose 30 mg/kg; outline: as §2
Rattus norvegicus [5] = assay: Decrease in paw volume was evaluated at dose 9 mg/kg; outline: as §2
Rattus norvegicus [6] = assay: Decrease in paw volume was evaluated at dose 1 mg/kg; outline: as §2
Rattus norvegicus [7] = assay: Decrease in paw volume by the effect of compound at a dose of 75 mg/kg; outline: as §2
Mus musculus [8] = assay: Effective dose by mouse phenyl-p-benzoquinone writhing (PQW)assay after peroral administration; highest dose was tested; details: po; outline: as §1
Rattus norvegicus [9] = assay: Decrease in paw volume by the effect of compound at a dose of 50 mg/kg; outline: as §2
Rattus norvegicus [10] = assay: Decrease in paw volume was evaluated at dose 25 mg/kg; outline: as §2

Compound | ED50 (Mus musculus [1]) [mg/kg] | ED50 (Rattus norvegicus [2]) [mg/kg] | also measured
COc1ccc(-c2nc(SC)[nH]c2-c2ccc(OC)cc2)cc1 | > 135 | 4.5 | 
COc1ccc(-c2nc(S(=O)(=O)C(F)(F)C(F)F)[nH]c2-c2ccc(OC)cc2)cc1 |  | 1.4 | 
O=S(=O)(CCC(F)(F)F)c1nc(-c2ccccc2)c(-c2ccccc2)[nH]1 | > 135 | > 75 | 
COc1ccc(-c2[nH]c(SC(F)(F)C(F)F)nc2-c2ccccc2)cc1 | > 130 | 30 | 
FC(F)C(F)(F)Sc1nc(-c2ccc(Cl)cc2)c(-c2ccc(Cl)cc2)[nH]1 | > 135 | 0.33 | 
O=S(=O)(c1nc(-c2ccccc2)c(-c2ccccc2)[nH]1)C(F)(F)C(F)F |  | 0.095 | 
CSc1nc(-c2ccc(F)cc2)c(-c2ccc(F)cc2)[nH]1 | > 130 | 4 | 
Fc1ccc(-c2[nH]c(SC(F)(F)C(F)F)nc2-c2ccc(Cl)cc2)cc1 | > 130 |  | 
Fc1ccc(-c2nc(SC(F)(F)C(F)F)[nH]c2-c2ccc(C(F)(F)F)cc2)cc1 | > 130 |  | 
FC(F)C(F)(F)Sc1nc(-c2ccc(C(F)(F)F)cc2)c(-c2ccccc2)[nH]1 | > 130 |  | 
Cc1ccc(-c2nc(SC(F)(F)C(F)F)[nH]c2-c2ccc(C)cc2)cc1 | > 130 | 27 | 
COc1ccc(-c2nc([S+]([O-])CC(F)(F)F)[nH]c2-c2ccc(OC)cc2)cc1 (stereo unspecified) |  | 11 | 
Cc1ccc(-c2[nH]c(S(C)(=O)=O)nc2-c2ccccc2)cc1 | > 130 |  | Decrease (Rattus norvegicus [3]): 45%
COc1ccc(-c2nc(SC(C)C)[nH]c2-c2ccc(OC)cc2)cc1 |  |  | Decrease (Rattus norvegicus [4]): 38%
COc1ccc(-c2nc([S+](C)[O-])[nH]c2-c2ccc(OC)cc2)cc1 (stereo unspecified) | > 135 | 6.5 | 
CS(=O)(=O)c1nc(-c2ccc(Cl)cc2)c(-c2ccc(Cl)cc2)[nH]1 | 3.7 |  | 
CCCC[S+]([O-])c1nc(-c2ccccc2)c(-c2ccccc2)[nH]1 (stereo unspecified) | > 130 | > 100 | 
COc1ccc(-c2nc(SC[S+](C)[O-])[nH]c2-c2ccc(OC)cc2)cc1 (stereo unspecified) |  | 52 | 
[O-][S+](CCC(F)(F)C(F)(F)F)c1nc(-c2ccccc2)c(-c2ccccc2)[nH]1 (stereo unspecified) | > 130 | > 75 | 
FC(Br)C(F)(F)Sc1nc(-c2ccccc2)c(-c2ccccc2)[nH]1 (stereo unspecified) | > 130 | 11 | 
CSc1nc(-c2ccc(C(F)(F)F)cc2)c(-c2ccc(C(F)(F)F)cc2)[nH]1 | > 130 |  | Decrease (Rattus norvegicus [5]): 29%
CSCSc1nc(-c2ccccc2)c(-c2ccccc2)[nH]1 | > 130 | > 50 | 
Fc1ccc(-c2nc(SC(F)F)[nH]c2-c2ccc(F)cc2)cc1 | > 130 |  | 
CCCS(=O)(=O)c1nc(-c2ccccc2)c(-c2ccccc2)[nH]1 | > 130 |  | Decrease (Rattus norvegicus [3]): 26%
FC(F)(F)Sc1nc(-c2ccc(Cl)c(Cl)c2)c(-c2ccccc2)[nH]1 | > 130 |  | 
FC(F)C(F)(F)Sc1nc(-c2ccc(Cl)cc2)c(-c2ccc(C(F)(F)F)cc2)[nH]1 | > 130 |  | Decrease (Rattus norvegicus [6]): 35%
CSc1nc(-c2ccc(C(F)(F)F)cc2)c(-c2ccccc2)[nH]1 | > 130 |  | Decrease (Rattus norvegicus [5]): 41%

Compound | ED50 (Mus musculus [1]) [mg/kg] | ED50 (Rattus norvegicus [2]) [mg/kg] | also measured
C=CCS(=O)(=O)c1nc(-c2ccc(OC)cc2)c(-c2ccc(OC)cc2)[nH]1 | > 130 | 10 | 
FC(F)Sc1nc(-c2ccccc2)c(-c2ccccc2)[nH]1 | > 130 | 27 | 
FCC(F)(F)Sc1nc(-c2ccccc2)c(-c2ccccc2)[nH]1 | > 135 | 2 | 
CS(=O)(=O)c1nc(-c2ccc(F)cc2)c(-c2ccc(C(F)(F)F)cc2)[nH]1 | > 130 |  | 
[O-][S+](CCC(F)(F)F)c1nc(-c2ccccc2)c(-c2ccccc2)[nH]1 (stereo unspecified) | > 130 | > 75 | 
CSc1nc(-c2ccc(F)cc2)c(-c2ccc(C(F)(F)F)cc2)[nH]1 | > 130 |  | 
C[S+]([O-])c1nc(-c2cccc(F)c2)c(-c2ccccc2)[nH]1 (stereo unspecified) | > 130 |  | Decrease (Rattus norvegicus [3]): 67%
FC(F)(F)Sc1nc(-c2ccccc2)c(-c2ccccc2)[nH]1 | > 130 |  | Decrease (Rattus norvegicus [6]): 27%
COc1ccc(-c2[nH]c(SC(F)(F)C(F)F)nc2-c2ccc(F)cc2)cc1 | > 130 |  | 
CS(=O)(=O)c1nc(-c2ccc(F)cc2)c(-c2ccc(F)cc2)[nH]1 | > 130 |  | 
CCS(=O)(=O)c1nc(-c2ccccc2)c(-c2ccccc2)[nH]1 | > 135 |  | Decrease (Rattus norvegicus [3]): 32%
CS(=O)(=O)c1nc(-c2cccc(F)c2)c(-c2ccccc2)[nH]1 | > 130 |  | Decrease (Rattus norvegicus [7]): 32%
FC(F)C(F)(F)Sc1nc(-c2ccc(Cl)cc2)c(-c2ccccc2)[nH]1 | > 130 |  | 
FC(F)C(F)(F)Sc1nc(-c2ccccc2)c(-c2ccccc2)[nH]1 |  | 1.2 | ED50 (Mus musculus [8]): 81 mg/kg
FC(F)(F)CSc1nc(-c2ccc(Cl)cc2)c(-c2ccc(Cl)cc2)[nH]1 | > 130 | 4 | 
FC(F)(F)C(F)(F)CSc1nc(-c2ccccc2)c(-c2ccccc2)[nH]1 | > 135 |  | 
FC(F)C(F)(F)Sc1nc(-c2cccc(Cl)c2)c(-c2ccccc2)[nH]1 | > 130 |  | 
Fc1ccc(-c2nc(SC(F)(F)C(F)F)[nH]c2-c2ccccc2)cc1 | > 130 | 0.18 | 
FC(F)C(F)(F)Sc1nc(-c2ccc(Cl)c(Cl)c2)c(-c2ccccc2)[nH]1 | > 130 |  | 
CCSc1nc(-c2ccccc2)c(-c2ccccc2)[nH]1 | > 130 | 100 | 
CSc1nc(-c2ccc(Cl)cc2)c(-c2ccc(C(F)(F)F)cc2)[nH]1 | > 130 |  | 
CS(=O)(=O)c1nc(-c2ccc(Cl)cc2)c(-c2ccc(F)cc2)[nH]1 | > 130 |  | 
C[S+]([O-])c1nc(-c2cccc(Cl)c2)c(-c2ccccc2)[nH]1 (stereo unspecified) | > 130 |  | Decrease (Rattus norvegicus [7]): 77%
CCOc1ccc(-c2[nH]c(S(C)(=O)=O)nc2-c2ccccc2)cc1 | > 130 |  | Decrease (Rattus norvegicus [9]): 41%
COc1ccc(-c2[nH]c(SC)nc2-c2ccccc2)cc1 | > 130 |  | Decrease (Rattus norvegicus [10]): 35%
COc1ccc(-c2nc(SCC(F)(F)F)[nH]c2-c2ccc(OC)cc2)cc1 | > 135 | 35 | 
CS(=O)(=O)c1nc(-c2ccc(F)cc2)c(-c2ccccc2)[nH]1 |  | > 9 | ED50 (Mus musculus [8]): 135 mg/kg

Compound | ED50 (Mus musculus [1]) [mg/kg] | ED50 (Rattus norvegicus [2]) [mg/kg] | also measured
COc1ccc(-c2nc([S+]([O-])CC(C)=O)[nH]c2-c2ccc(OC)cc2)cc1 (stereo unspecified) |  | 35 | ED50 (Mus musculus [8]): 135 mg/kg
COc1ccc(-c2nc(S(=O)(=O)C(C)C)[nH]c2-c2ccc(OC)cc2)cc1 | > 130 |  | 
CS(=O)(=O)c1nc(-c2ccc(Cl)cc2)c(-c2ccccc2)[nH]1 | > 130 |  | 
C[S+]([O-])c1nc(-c2ccc(F)cc2)c(-c2ccc(F)cc2)[nH]1 (stereo unspecified) | > 130 |  | 
O=S(=O)(CCC(F)(F)C(F)(F)F)c1nc(-c2ccccc2)c(-c2ccccc2)[nH]1 | > 130 | > 75 | 
CSc1nc(-c2cccc(F)c2)c(-c2ccccc2)[nH]1 | > 130 | 75 | 
COc1ccc(-c2nc(SCSC)[nH]c2-c2ccc(OC)cc2)cc1 | > 130 |  | Decrease (Rattus norvegicus [4]): 46%
CSc1nc(-c2ccc(C)cc2)c(-c2ccc(C)cc2)[nH]1 | > 130 |  | Decrease (Rattus norvegicus [10]): 26%
COc1ccc(-c2[nH]c(S(=O)(=O)C(F)(F)C(F)F)nc2-c2ccccc2Cl)cc1 |  | 6 | 
[O-][S+](CC(F)(F)C(F)(F)F)c1nc(-c2ccccc2)c(-c2ccccc2)[nH]1 (stereo unspecified) | > 130 | > 75 | 
CSc1ccc(-c2[nH]c(SC(F)(F)C(F)F)nc2-c2ccc(F)cc2)cc1 | > 108 | 1.6 | 
CS(=O)(=O)c1nc(-c2ccc(C(F)(F)F)cc2)c(-c2ccccc2)[nH]1 | > 130 |  | Decrease (Rattus norvegicus [9]): 32%
CS(=O)(=O)c1nc(-c2ccc(Cl)c(Cl)c2)c(-c2ccccc2)[nH]1 | > 130 |  | Decrease (Rattus norvegicus [9]): 59%
FC(F)C(F)(F)Sc1nc(-c2cccc(Cl)c2)c(-c2cccc(Cl)c2)[nH]1 | > 130 | 1.2 | 
CS(=O)(=O)c1nc(-c2ccc(Cl)cc2)c(-c2ccc(C(F)(F)F)cc2)[nH]1 | > 135 |  | 
CSc1nc(-c2ccc(Cl)cc2)c(-c2ccc(F)cc2)[nH]1 | > 130 |  | 
Fc1ccc(-c2nc(SC(F)(F)C(F)F)[nH]c2-c2ccc(F)cc2)cc1 | > 81 | 0.05 | 
CSc1nc(-c2ccc(Cl)cc2)c(-c2ccc(Cl)cc2)[nH]1 | > 135 | 4 | 
CCCCSc1nc(-c2ccccc2)c(-c2ccccc2)[nH]1 | > 130 | > 75 | 
COc1ccc(-c2nc(SCC(C)=O)[nH]c2-c2ccc(OC)cc2)cc1 |  | 10 | 
C[S+]([O-])c1nc(-c2ccc(Cl)c(Cl)c2)c(-c2ccccc2)[nH]1 (stereo unspecified) | > 130 |  | Decrease (Rattus norvegicus [9]): 46%
CSc1nc(-c2ccc(Cl)c(Cl)c2)c(-c2ccccc2)[nH]1 | > 130 |  | Decrease (Rattus norvegicus [10]): 62%
CCCCS(=O)(=O)c1nc(-c2ccccc2)c(-c2ccccc2)[nH]1 | > 130 | > 100 | 
Fc1cccc(-c2nc(SC(F)(F)C(F)F)[nH]c2-c2ccccc2)c1 | > 130 | 2.5 | 
O=S(=O)(CC(F)(F)C(F)(F)F)c1nc(-c2ccccc2)c(-c2ccccc2)[nH]1 | > 130 | > 100 | 
Cl.Nc1ccc(-c2[nH]c(S(=O)(=O)C(F)(F)C(F)F)nc2-c2ccc(F)cc2)cc1 |  | > 3 | 
